Sampled rows, rich in hits. Any-hit rate of the full collection: about 4.5%.
AHR act: activators of human aryl hydrocarbon receptor; activation, % at 5 µM; AID 2796; 320,000 compounds, 2.5% hits; AHR-responsive luciferase reporter cells, luminescence; in the data active = activation above about 47%
APP 5'UTR act: APP 5'UTR luciferase reporter activation. SH-SY5Y APP 5'UTR luciferase reporter, luminescence; zero percent = DMSO vehicle wells. 190,000 compounds, 1% hits. activation, % at 2 µM. AID 1276;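 active = activation above a set limit, based on mean plus 3 SD of controls, cut at about 140% in these data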
MDM2 E3 inh: inhibitors of human Mdm2 E3 ubiquitin ligase; Q00987; cell-based MDM2 ubiquitination luciferase reporter, 2 h; 0 = plate control, 100 = twice control, blank-subtracted; signal enhancement, % at 5 µM; 210,000 compounds, 0.11% hits;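 active = signal enhancement of 30% or more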;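 note: luminescence tracks abundance of the self-degrading MDM2-luciferase fusion protein; higher signal means inhibition of MDM2 E3 ligase activity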
Target sequence (Q00987 whole entry, looked up, the tested form may be a part): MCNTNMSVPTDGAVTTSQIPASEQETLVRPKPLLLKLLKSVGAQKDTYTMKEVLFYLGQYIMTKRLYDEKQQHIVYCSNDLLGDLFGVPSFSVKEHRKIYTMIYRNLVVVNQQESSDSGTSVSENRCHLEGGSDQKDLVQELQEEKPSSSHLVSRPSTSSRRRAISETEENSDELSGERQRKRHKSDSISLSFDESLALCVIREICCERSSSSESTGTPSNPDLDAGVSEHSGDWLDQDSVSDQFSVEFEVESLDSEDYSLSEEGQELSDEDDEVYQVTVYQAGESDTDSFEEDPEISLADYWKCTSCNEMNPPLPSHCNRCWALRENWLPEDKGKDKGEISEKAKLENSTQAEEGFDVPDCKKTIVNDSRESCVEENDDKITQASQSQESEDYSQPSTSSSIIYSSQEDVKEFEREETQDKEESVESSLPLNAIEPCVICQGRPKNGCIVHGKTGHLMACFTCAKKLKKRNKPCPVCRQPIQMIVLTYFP
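test system = mammalian cells stably expressing self-ubiquitinating, self-degrading MDM2 E3–luciferase fusion | quantity = 2000 cells/well | incubation = cell settling 4 h, compound treatment 2 h, both 37 °C | signal = luminescence with SteadyLite reagent, 15 min at room temperature | evaluation = % enhancement relative to plate controls after blank subtraction | benchmarks = plate controls and plate blanks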
NF-kB expr up: compounds increasing NF-kB expression in human neuronal cells; NF-kB reporter expression; hits give high values; fold change at 12.5 µM; 190,000 compounds, 1.6% hits; in the data active = fold change above about 3.3
PERK inh: inhibitors of human PERK kinase. Q9NZJ5. CHO PERK-DD fusion, SEAP luminescence translation reporter. inhibition, % at 5.6 µM. 220,000 compounds, 0.17% hits;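 active = inhibition above the mean inhibition of all tested compounds plus 3 SD, set separately per screening campaign, cut at about 2.9% in these data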;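 note: PERK kinase domain activated by AP20187 dimerizer at 100 nM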
STAT1 activator: activators of IFN-gamma induced STAT1 signaling. NIH 3T3 STAT1-luciferase reporter, luminescence; 100% = IFN-gamma alone, no compound. activation (% of control), % at 5.5 µM. 200,000 compounds, 2.6% hits. AID 932;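 active = activation above the screen-wide mean activation plus 3 SD, cut at about 130% in these data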
A number is an active result; i = inactive; nt = not tested or not shown.

SMILES | AHR act | APP 5'UTR act | MDM2 E3 inh | NF-kB expr up | PERK inh | STAT1 activator
CC(=O)NC(Cc1ccccc1F)C(=O)NC1CCN(C(=O)NCc2ccccc2)CC1 (stereo not drawn) | i | nt | nt | nt | nt | nt
CCOC(=O)c1c(C)[nH]c(-c2csc(N)n2)c1C | nt | i | i | i | i | i
CCCn1cnc2cc(NCc3ccc(Br)cc3)ccc21 | 87 | nt | nt | nt | nt | nt
COc1cc2c(cc1OC)C(COc1ccc(C(C)C)cc1)NCC2 (stereo not drawn) | i | nt | nt | nt | nt | nt
O=C(Nc1nc(-c2ccc(Cl)cc2)cs1)C1=COCCO1 | i | nt | nt | nt | nt | nt
CC(=O)Nc1ccc(OCC(O)CN2C(C)(C)CC(O)CC2(C)C)cc1 (stereo not drawn) | i | i | nt | i | i | i
COc1ccc(NC(=O)CN2C(=O)NC(C)(c3ccccc3)C2=O)cc1Cl (stereo not drawn) | i | nt | nt | nt | nt | nt
CCOc1ccccc1NC(=O)c1cccc2c1C(=O)N(CCOC)C2 | 69 | i | i | i | i | i
Cn1nccc1C(=O)NC1CC(C)(C)Cc2c1cnn2-c1ccc(F)cc1 (stereo not drawn) | i | nt | nt | nt | nt | nt
CCCn1c(N)c(C(=O)CSc2nc(N)cc(=O)[nH]2)c(=O)n(C)c1=O | i | nt | nt | nt | nt | nt
Cc1[nH]c2ccccc2c1/C=N/Nc1cccc(C(=O)O)c1 | i | nt | i | nt | i | nt
Cc1nc(-c2ccccc2)sc1-c1nc(-c2ccncc2)ncc1S(=O)(=O)c1ccccc1 | 54 | i | i | i | i | i
CCCNC(=O)c1cc2nc(-c3ccccc3)cc(C(F)(F)F)n2n1 | i | i | nt | i | i | i
C[C@H](CO)N1C[C@H](C)[C@@H](CN(C)S(=O)(=O)c2ccc(F)cc2)Oc2ccc(NC(=O)NC3CCCCC3)cc2C1=O | i | nt | nt | nt | nt | nt
O=C(CN1C(=O)S/C(=C\C=C\c2ccccc2)C1=O)Nc1ccccc1C(=O)O | i | nt | i | nt | i | nt
Cn1c(=O)c2c(ncn2CC(=O)Nc2nccs2)n(C)c1=O | i | nt | nt | nt | i | nt
Cc1cc(C(=O)Nc2ccc(F)cc2)c2ccccc2n1 | 56.2 | nt | nt | nt | nt | nt
Cc1ccc(C2c3sc(=O)[nH]c3SC3C(=O)NC(=O)C32)cc1 (stereo not drawn) | i | i | i | i | i | i
CCOC(=O)N/N=C\C=C\c1ccc2c(c1)OCO2 | 49 | i | i | i | i | i
Cc1ccccc1-c1noc(-c2ccccc2F)n1 | i | i | i | 6.8 | i | 138.8
CC(=O)Nc1ccc2oc(-c3cc(F)c(F)cc3Cl)nc2c1 | i | i | i | 6.1 | i | 147.6
O=C(Nc1ccc(Cl)c(Cl)c1)c1ccc2c(c1)OCO2 | i | nt | nt | nt | nt | nt
COc1ccc(-n2ncc3c(NCc4cccs4)ncnc32)cc1 | i | i | i | i | i | 150
Cc1ccc(NC(=O)c2csc(-c3ccccc3)c2C)cc1 | nt | 215.5 | i | i | i | i
CCn1c2ccccc2c2cc(NC(=O)CSc3nnc(-c4cccc(F)c4)o3)ccc21 | 59.0 | i | i | i | i | i
SMILES | AHR act | APP 5'UTR act | MDM2 E3 inh | NF-kB expr up | PERK inh | STAT1 activator
O=C(Nc1ccc2c(c1)ncn2-c1ccccc1)c1ccco1 | i | i | i | i | i | 140
Clc1ccc(-c2nnc(-c3ccccc3)o2)c(Cl)c1 | i | i | i | 4.97 | i | i
Cc1oc(-c2ccc(Cl)cc2)cc1-c1nn2c(-c3ccoc3C)nnc2s1 | 52 | i | i | i | i | i
Cc1ccc(-n2ncc3c(NCCCn4ccnc4)ncnc32)c(C)c1 | i | nt | nt | nt | nt | nt
Cc1nnc(NC(=O)c2cccc(NC(=O)C(C)C)c2)s1 | i | i | i | i | i | i
CC(C)Oc1cc(O)c2c(=O)c(-c3ccc(O)cc3)coc2c1 | i | 164.2 | i | 9.03 | i | i
COc1cc2ccccc2cc1C(=O)Nc1cc(C)ccn1 | 56.2 | nt | nt | nt | nt | nt
CCNc1nc(-c2ccc(OC(F)F)cc2)c(C)s1 | i | i | i | i | i | i
C=CCSc1n[nH]c(-c2ccc(OCCC)cc2)n1 | i | i | i | 3.8 | i | 150
COc1ccc(-c2nnc3n2N=C(C)CS3)cc1 | i | i | i | i | i | i
O=C1CCC(C(=O)OCC(=O)N2N=C3/C(=C/c4ccccc4)CCCC3C2c2ccccc2)N1 (stereo not drawn) | 73 | i | i | i | i | i
COc1ccc(C)cc1NC(=O)C(OC(=O)C1CC1)c1ccccc1 (stereo not drawn) | 55 | i | i | i | i | i
COc1ccccc1CNc1ncc(-c2ccc(F)cc2)n1C | 73 | nt | nt | nt | nt | nt
O=C(CSc1nnc(-c2cccc(Cl)c2)o1)Nc1ccc2c(c1)OCCO2 | i | 159.4 | nt | i | i | i
COc1ccc2cc(CO)c(Cl)nc2c1 | i | i | i | i | i | i
Nc1ccc(-c2nc3cc([N+](=O)[O-])ccc3o2)cc1 | i | nt | nt | nt | i | nt
Brc1ccccc1-c1nc2c3ccccc3ncn2n1 | 65.6 | nt | nt | nt | nt | nt
Cc1c(-c2nc(-c3ccc(C(F)(F)F)cc3)no2)n(C)oc1=O | 101.2 | nt | i | nt | i | nt
COc1ccc(F)cc1S(=O)(=O)Nc1cc2c3c(c1)CCC(=O)N3CCC2 | i | nt | nt | nt | nt | nt
CC(=O)N1c2ccc(Cl)cc2C2C=CCC2C1c1cccc2ccccc12 (stereo not drawn) | i | i | i | i | i | i
Clc1ccc(OCCCCSc2ncccn2)cc1 | i | i | i | i | i | i
COc1ccccc1N=C(C)C1=C(O)CC(c2ccccc2)CC1=O (stereo not drawn) | i | i | i | 3.49 | i | i
Cc1noc(C)c1COc1ccc(C(=O)NCc2ccccn2)cc1 | i | i | 68 | i | i | i
COc1cc(OC)c(C(=O)O/N=C(\N)c2cccc(C)c2)cc1OC | i | nt | nt | nt | nt | nt
Cc1cccc(CN2CCN(Cc3cccc(-n4cccn4)c3)CC2CCO)n1 (stereo not drawn) | i | i | i | i | i | i
SMILES | AHR act | APP 5'UTR act | MDM2 E3 inh | NF-kB expr up | PERK inh | STAT1 activator
O=C(NC(=S)NCCc1ccccc1)c1ccccc1 | 69.2 | i | i | i | i | i
Cc1c(NC(=S)NC(=O)c2sc3ccccc3c2Cl)cccc1C(=O)O | i | 186.2 | i | i | i | i
CCc1ccc2c(c1)C(=O)c1ccccc1C2=O | i | i | i | 3.5 | i | i
Cc1csc(NC(=O)c2cc(C)oc2C)n1 | i | i | i | i | i | i
N/C(=N\OC(=O)c1cccs1)c1cccc(Br)c1 | i | i | i | i | i | 136.3
Cc1ccccc1NC(=S)c1ccc2ccccc2n1 | i | nt | nt | nt | nt | nt
COC(=O)c1ccc(/C=C/c2ccc3cccc(OC(C)=O)c3n2)cc1 | i | i | i | 3.73 | i | i
O=C(/C=C/c1ccco1)Nc1ccc(Cl)c(S(=O)(=O)N2CCOCC2)c1 | i | nt | i | nt | i | nt
Cc1nc2c(-c3ccc(F)cc3)cnn2c2c1CCC2 | 71 | i | i | i | i | 130
Cc1ccc(C(=O)Nc2nccc(-c3cccs3)n2)cc1 | 70.8 | i | i | i | i | i
Cc1nc(-c2ccc(NC(=O)C3CCCCC3)cc2)cs1 | i | 167.4 | i | 3.51 | i | 137.9
COc1ccccc1OCC(=O)NCc1cccs1 | i | i | i | i | i | i

Bioassay records: PubChem BioAssay, several laboratories
